# Data reported in ChEMBL document CHEMBL5034008, “Diversity-Oriented A3-Macrocyclization for Studying Influences of Ring-Size and Shape of Cyclic Peptides: CD36 Receptor Modulators” (J Med Chem, 2021).
# Non-standard residues stand in square brackets, D forms with d. Residues, ends and D or L forms follow the SMILES beside them. ξ: configuration not given here. *: point of attachment. X1 = CCCCCCCCCCCCCCCC(=O)OCC(C*)OC(=O)CCCCCCCCCCCCCCC; ξC = NC(CS)C(=O)O
# How the values were obtained:
# [1] = target: Platelet glycoprotein 4 (Mus musculus) (UniProt Q08857); assay: Modulation of CD36 receptor in mouse RAW 264.7 cells assessed as inhibition of R-FSL-1-induced NO production at competitive receptor binding assay IC50 concentration pretreated for 30 mins followed by R-FSL-1 stimulation measured after 19 hrs by fluorescence plate reader assay relative to R-FSL-1; assay type: cell-based; design: scale not given: the % may be the effect or the level left
# [2] = target: Platelet glycoprotein 4 (Mus musculus) (UniProt Q08857); assay: Modulation of CD36 receptor in mouse RAW 264.7 cells assessed as inhibition of R-FSL-1-induced TNFalpha production pretreated for 30 mins followed by R-FSL-1 stimulation measured after 4 hrs by ELISA; assay type: cell-based; details: RAW264.7, filed as modulator, time 4.5 hrs
# How it was run: (§1)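 RAW 264.7 cells seeded at 1.5 × 10^5 per well and weaned overnight in DMEM with 1% pen/strep. Medium then changed to DMEM with 0.2% BSA. Cells pretreated 30 min with peptide at 10^-7 M, with linear [azaTyr4]-GHRP-6 as reference. Stimulated with R-FSL-1 at 300 ng/mL for 4 h at 37 °C. TNF-α or CCL-2 in supernatant measured by ELISA. Inhibition % = (FSL-1 − treated)/(FSL-1 − basal) × 100.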
# [3] = target: Platelet glycoprotein 4 (Mus musculus) (UniProt Q08857); assay: Modulation of CD36 receptor in mouse RAW 264.7 cells assessed as inhibition of R-FSL-1-induced TNFalpha production at competitive receptor binding assay IC50 concentration pretreated for 30 mins followed by R-FSL-1 stimulation measured after 19 hrs by ELISA relative to R-FSL-1; assay type: cell-based; design: scale not given: the % may be the effect or the level left; details: RAW264.7, time 19.5 hrs
# [4] = target: Platelet glycoprotein 4 (Mus musculus) (UniProt Q08857); assay: Modulation of CD36 receptor in mouse RAW 264.7 cells assessed as inhibition of R-FSL-1-induced NO production pretreated for 30 mins followed by R-FSL-1 stimulation measured after 1140 min by fluorescence plate reader assay; assay type: cell-based; details: RAW264.7, filed as modulator, time 1170.0 min
# How it was run: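 RAW 264.7 cells seeded at 1.5 × 10^5 per well in DMEM with pen/strep. After 2 h, medium changed to DMEM with 0.2% BSA containing peptide. Cells stimulated with R-FSL-1 at 300 ng/mL for 19 h. Nitrite in 25 μL supernatant reacted with 0.5 μg 2,3-diaminonaphthalene in 50 mM phosphate pH 7.5, 15 min at room temperature in the dark, stopped with NaOH. Fluorescence read.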
# [5] = target: Platelet glycoprotein 4 (Rattus norvegicus, UniProt Q07969); assay: Displacement of [125I]-Tyr-Bpa-Ala-hexarelin from rat CD36 receptor in heart tissue membrane incubated for 60 mins by competitive receptor binding assay; assay type: cell membranes
# How it was run: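 Rat heart membranes (50 μg) incubated in the dark with 250,000 cpm [125I]-Tyr-Bpa-Ala-hexarelin in 50 mM Tris-HCl pH 7.4, 2 mM EGTA, 0.05% bacitracin, with competitor at 0.1–10 μM; hexarelin as reference. Nonspecific binding defined with 50 μM peptide. 60 min at 22 °C, then UV photolysis at 365 nm for 15 min at 4 °C. Pellets resolved on 7.5% SDS-PAGE.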
# [6] = target: Platelet glycoprotein 4 (Mus musculus) (UniProt Q08857); assay: Modulation of CD36 receptor in mouse RAW 264.7 cells assessed as inhibition of R-FSL-1-induced CCL-2 production pretreated for 30 mins followed by R-FSL-1 stimulation measured after 4 hrs by ELISA; assay type: cell-based; details: RAW264.7, filed as modulator, time 4.5 hrs; how it was run: as §1
# [7] = target: Platelet glycoprotein 4 (Mus musculus) (UniProt Q08857); assay: Modulation of CD36 receptor in mouse BMA3.1A7 cells assessed as inhibition of R-FSL-1-induced IL-1beta production at competitive receptor binding assay IC50 concentration pretreated for 30 mins followed by R-FSL-1 stimulation measured after 4 hrs by ELISA relative to R-FSL-1; assay type: cell-based; design: scale not given: the % may be the effect or the level left; details: time 4.5 hrs
# [8] = target: Platelet glycoprotein 4 (Mus musculus) (UniProt Q08857); assay: Modulation of CD36 receptor in mouse BMA3.1A7 cells assessed as inhibition of R-FSL-1-induced IL-1beta production […] measured after 4 hrs by ELISA; assay type: cell-based; details: filed as modulator, time 4.5 hrs
# [9] = target: Platelet glycoprotein 4 (Mus musculus) (UniProt Q08857); assay: Modulation of CD36 receptor in mouse RAW 264.7 cells assessed as inhibition of R-FSL-1-induced CCl-2 production at competitive receptor binding assay IC50 concentration pretreated for 30 mins followed by R-FSL-1 stimulation measured after 19 hrs by ELISA relative to R-FSL-1; assay type: cell-based; design: scale not given: the % may be the effect or the level left
# [10] = RAW264.7, filed as modulator, time 19.5 hrs
# Platelet glycoprotein 4 (Mus musculus), sequence (Q08857 whole entry): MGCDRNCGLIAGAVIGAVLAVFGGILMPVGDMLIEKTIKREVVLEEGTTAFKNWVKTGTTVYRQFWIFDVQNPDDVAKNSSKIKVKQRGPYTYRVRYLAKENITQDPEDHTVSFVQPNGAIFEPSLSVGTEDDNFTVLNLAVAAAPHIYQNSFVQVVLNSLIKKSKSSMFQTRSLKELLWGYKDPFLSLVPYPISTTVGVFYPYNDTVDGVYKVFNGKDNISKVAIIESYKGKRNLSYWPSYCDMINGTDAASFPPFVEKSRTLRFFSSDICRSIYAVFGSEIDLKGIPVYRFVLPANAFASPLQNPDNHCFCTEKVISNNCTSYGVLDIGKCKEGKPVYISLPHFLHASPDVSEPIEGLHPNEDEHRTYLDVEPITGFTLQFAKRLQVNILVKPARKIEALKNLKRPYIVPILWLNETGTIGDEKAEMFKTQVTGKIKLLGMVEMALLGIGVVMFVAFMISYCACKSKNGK
# Platelet glycoprotein 4, sequence (Q07969 whole entry): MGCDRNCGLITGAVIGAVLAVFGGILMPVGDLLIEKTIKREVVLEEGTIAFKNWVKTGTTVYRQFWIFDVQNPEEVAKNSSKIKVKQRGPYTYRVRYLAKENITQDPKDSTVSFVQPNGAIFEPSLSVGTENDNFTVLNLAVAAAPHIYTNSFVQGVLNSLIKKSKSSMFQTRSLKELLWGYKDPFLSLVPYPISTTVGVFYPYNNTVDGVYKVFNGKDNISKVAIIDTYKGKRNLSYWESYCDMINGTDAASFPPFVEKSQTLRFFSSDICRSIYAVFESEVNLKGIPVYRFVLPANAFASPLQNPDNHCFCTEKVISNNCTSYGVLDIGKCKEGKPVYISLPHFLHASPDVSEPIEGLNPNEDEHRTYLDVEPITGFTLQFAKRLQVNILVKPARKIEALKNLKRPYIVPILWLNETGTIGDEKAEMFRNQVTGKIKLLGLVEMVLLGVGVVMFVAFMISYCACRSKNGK
Structure (SMILES),"Activity ([1]; RAW264.7, time 1170.0 min)",Activity [2],Activity [3],Activity [4],IC50 [5],Activity [6],Activity [7],Activity [8],"Activity ([9]; RAW264.7, time 19.5 hrs)","Activity ([1]; RAW264.7, filed as modulator, time 1170.0 min)","Activity [9, 10]",Activity ([7]; filed as modulator)
CCCN1CCCC[C@@H](C(N)=O)NC(=O)[C@@H](Cc2ccccc2)NC(=O)[C@H](Cc2c[nH]c3ccccc23)NC(=O)[C@H](C)NC(=O)[C@@H](Cc2c[nH]c3ccccc23)NC(=O)N(NC(=O)[C@H](C)N)CCCC1,36%,4110 pmol,21%,2.08 µM,2.26 µM,802 pmol,29%,312 pmol,34%,–,–,–
C=CCN1CC#CCN(NC(=O)[C@H](C)N)C(=O)N[C@H](Cc2c[nH]c3ccccc23)C(=O)N[C@@H](C)C(=O)N[C@@H](Cc2c[nH]c3ccccc23)C(=O)N[C@H](Cc2ccccc2)C(=O)N[C@H](C(N)=O)CCC1,15%,4650 pmol,8%,2.52 µM,13.1 µM,971 pmol,0%,411 pmol,15%,–,–,–
C=CCN1CC#CCN(NC(=O)[C@H](C)N)C(=O)N[C@@H](C)C(=O)N[C@@H](Cc2c[nH]c3ccccc23)C(=O)N[C@H](Cc2ccccc2)C(=O)N[C@H](C(N)=O)CC1,15%,4850 pmol,3%,2.51 µM,10.2 µM,954 pmol,6%,389 pmol,17%,–,–,–
C=CCN1CC#CCN(NC(=O)[C@H](C)NC(C)=O)C(=O)N[C@H](Cc2c[nH]c3ccccc23)C(=O)N[C@@H](C)C(=O)N[C@@H](Cc2c[nH]c3ccccc23)C(=O)N[C@H](Cc2ccccc2)C(=O)N[C@H](C(N)=O)CCCC1,23%,4040 pmol,22%,2.35 µM,–,707 pmol,32%,304 pmol,–,–,45%,–
C=CCN1CC#CCN(NC(=O)[C@H](C)N)C(=O)N[C@H](Cc2c[nH]c3ccccc23)C(=O)N[C@@H](C)C(=O)N[C@@H](Cc2c[nH]c3ccccc23)C(=O)N[C@H](Cc2ccccc2)C(=O)N[C@H](C(N)=O)CCCC1,35%,3940 pmol,25%,2.11 µM,0.1 µM,672 pmol,–,253 pmol,–,–,50%,46%
C=CCN1CC#CCN(NC(=O)[C@H](C)N)S(=O)(=O)N[C@H](Cc2c[nH]c3ccccc23)C(=O)N[C@@H](C)C(=O)N[C@@H](Cc2c[nH]c3ccccc23)C(=O)N[C@H](Cc2ccccc2)C(=O)N[C@H](C(N)=O)CCCC1,4%,5120 pmol,-4%,2.74 µM,10.2 µM,969 pmol,6%,378 pmol,15%,–,–,–
C[C@H](N)C(=O)NN1C/C=C\CN(CC2CC2)CCCC[C@@H](C(N)=O)NC(=O)[C@@H](Cc2ccccc2)NC(=O)[C@H](Cc2c[nH]c3ccccc23)NC(=O)[C@H](C)NC(=O)[C@@H](Cc2c[nH]c3ccccc23)NC1=O,12%,4820 pmol,3%,2.57 µM,9.05 µM,903 pmol,9%,312 pmol,23%,–,–,–
C=CCN1CC#CCN(NC(=O)[C@H](C)N)C(=O)N[C@H](Cc2c[nH]c3ccccc23)C(=O)N[C@@H](C)C(=O)N[C@@H](Cc2c[nH]c3ccccc23)C(=O)N[C@H](Cc2ccccc2)C(=O)N[C@H](C(N)=O)CC1,27%,4180 pmol,19%,2.26 µM,4.75 µM,857 pmol,–,271 pmol,28%,–,–,41%

# Next, values leading:
"Activity ([1]; RAW264.7, time 1170.0 min)",Activity [2],Activity [3],Activity [4],IC50 [5],Activity [6],Activity [7],Activity [8],"Activity ([9]; RAW264.7, time 19.5 hrs)","Activity ([1]; RAW264.7, filed as modulator, time 1170.0 min)","Activity [9, 10]",Activity ([7]; filed as modulator),Structure (SMILES)
4%,4460 pmol,12%,2.75 µM,1.86 µM,918 pmol,29%,313 pmol,13%,–,–,–,CCCN1CC#CCN(NC(=O)[C@H](C)N)C(=O)N[C@H](Cc2c[nH]c3ccccc23)C(=O)N[C@@H](C)C(=O)N[C@@H](Cc2c[nH]c3ccccc23)C(=O)N[C@H](Cc2ccccc2)C(=O)N[C@H](C(N)=O)CCCC1
–,3840 pmol,27%,2.3 µM,–,758 pmol,35%,291 pmol,39%,25%,–,–,C=CCN1CC#CCN(NC(=O)[C@H](C)N)C(=O)N[C@@H](C)C(=O)N[C@@H](Cc2c[nH]c3ccccc23)C(=O)N[C@H](Cc2ccccc2)C(=O)N[C@H](C(N)=O)CCCC1
14%,4620 pmol,8%,2.53 µM,3.06 µM,984 pmol,13%,366 pmol,21%,–,–,–,C[C@H](N)C(=O)NN1CC#CCN(CC2CC2)CCCC[C@@H](C(N)=O)NC(=O)[C@@H](Cc2ccccc2)NC(=O)[C@H](Cc2c[nH]c3ccccc23)NC(=O)[C@H](C)NC(=O)[C@@H](Cc2c[nH]c3ccccc23)NC1=O
–,4970 pmol,–,2.82 µM,–,1100 pmol,–,410 pmol,–,–,–,–,CCCCCCCCCCCCCCCC(=O)OCC(CSCC(N)C(=O)NCC(=O)N[C@@H](CC(=O)O)C(=O)N1CCC[C@H]1C(=O)N[C@@H](CCCCN)C(=O)N[C@@H](Cc1cnc[nH]1)C(=O)N1CCC[C@H]1C(=O)N[C@@H](CCCCN)C(=O)N[C@@H](CO)C(=O)N[C@@H](Cc1ccccc1)C(=O)O)OC(=O)CCCCCCCCCCCCCCC (some centres not stated) (H-[ξC](X1)GDPKHPKSF-OH)
5%,4900 pmol,2%,2.72 µM,> 50 µM,1040 pmol,7%,388 pmol,6%,–,–,–,C=CCN1CC#CCN(N)C(=O)N[C@H](Cc2c[nH]c3ccccc23)C(=O)N[C@@H](C)C(=O)N[C@@H](Cc2c[nH]c3ccccc23)C(=O)N[C@H](Cc2ccccc2)C(=O)N[C@H](C(N)=O)CCCC1
18%,4560 pmol,10%,2.45 µM,–,785 pmol,18%,351 pmol,36%,–,–,–,C=CCN1CC#CCN(NC(C)=O)C(=O)N[C@H](Cc2c[nH]c3ccccc23)C(=O)N[C@@H](C)C(=O)N[C@@H](Cc2c[nH]c3ccccc23)C(=O)N[C@H](Cc2ccccc2)C(=O)N[C@H](C(N)=O)CCCC1
0%,4760 pmol,5%,2.81 µM,22.8 µM,1030 pmol,9%,381 pmol,8%,–,–,–,C=CCN1CC#CCN(NC(=O)[C@H](C)N)C(=O)N[C@@H](C)C(=O)N[C@@H](Cc2c[nH]c3ccccc23)C(=O)N[C@H](Cc2ccccc2)C(=O)N[C@H](C(N)=O)CCC1
